Test results as given in PubChem BioAssay.
Active and inactive are the calls of the source.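 The calls were made as follows, unless noted: active = viability loss from added drug above about 55%, and viability with drug at most 40%, in both replicates (limit read from the data, passing the limit was not always enough); inconclusive = both conditions met in only one replicate; inactive = neither replicate meets both conditions.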

Tests used:
[1] = SK-BR-3 cell growth inhibitors, pilot screen, 24 h, human (AID 572;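 active = viability at or below 10% of carrier control in both of two separate runs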;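 also: compound exposure lasted between 18 and 24 h rather than exactly 24 h; 100% = carrier-treated control wells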); conditions: SK-BR-3 viability, CellTiter-Glo luminescence, at 10 µM, stronger effect = lower value
[2] = HUVEC growth inhibition – cell-based, human, primary screen (AID 575;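 active = viability at or below 30% in both replicate assays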;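 also: 100% = median of untreated cell wells with 0.1% DMSO on each plate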); conditions: HUVEC proliferation, CellTiter-Glo luminescence, 72 h; at 10 µM; stronger effect = lower value
Method in brief: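 Assay system: primary human umbilical vein endothelial cells / Buffer or medium: endothelial basal medium with 2% FBS plus growth supplements / Compound dosing: one dose, 10 µM final, 0.1% DMSO / Timing: 72 h treatment at 37 °C / Signal: CTG luminescence / Benchmarks: 32 DMSO-only cell-control wells (high), 32 MePR drug-control wells (low) per plate / Plate: collagen-coated 384-well format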

[3] = growth inhibitors of H69AR lung tumor, primary screen, human, duplicate replicates (AID 580;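 active = viability at or under a set limit in both replicates, limit being median viability minus 3 SD, cut at about 48% in these data, passing the limit was not always enough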;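 also: 100% = mean luminescence of untreated wells and 0% = no signal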); conditions: H69AR lung tumor cells viability, ATP luminescence, 72 h; at 10 µM; stronger effect = lower value
[4] = reversal of MRP1-mediated doxorubicin resistance, pilot screen, H69AR cells, doxorubicin co-treatment (AID 601); conditions: CellTiter-Glo, 72 h, at 10 µM; for differential viability (reversal): stronger effect = higher value
[5] = 384-well plate pilot, post-Golgi transport modulator project, inhibition of yeast transport mutant growth (AID 636; in the data active = inhibition above about 31%); conditions: absorbance 615 nm, about 18 h, stronger effect = higher value
[6] = growth suppression of yeast trafficking mutant, preliminary HTS, modulators of trafficking downstream of Golgi apparatus project, 1536-format plate, OD 615 nm (AID 637; in the data active = inhibition above about 30%); conditions: yeast transport mutant growth, absorbance 615 nm, 18 h; stronger effect = higher value
[7] = H69AR cells + 2 uM doxorubicin, measured here: viability with 2 uM doxorubicin, stronger effect = lower value
[8] = H69AR cells, compound alone cytotoxicity

Row | Compound | viability [1] | viability [2] | viability [3] | differential viability (reversal) ([4]; H69AR cells + 2 uM doxorubicin) | viability [4, 7] [%] | viability [4, 8] [%] | inhibition [5] | inhibition [6]
1 | O=C(Nc1ccccc1-c1ccccc1)NC1CCN(C(=O)N2CCOCC2)CC1 | 108% (inactive) | 95.9% (inactive) | 103% (inactive) | 3.68% (inactive) | 99.5 | 103 | -3.29% (inactive) | 4.03% (inactive)
2 | CCOC(=O)c1ccc(NC(=O)CSC2=NC(=O)C(CC)C(=O)N2)cc1 (configuration not stated) | 94% (inactive) | 65.8% (inactive) | 105% (inactive) | 22.1% (inactive) | 83.3 | 105 | 0.78% (inactive) | -2.3% (inactive)
3 | Cc1nn(C(=O)c2ccccc2)c2c1C(=O)CC(C)(C)C2 | 76% (inactive) | 95.8% (inactive) | 94.7% (inactive) | 1.29% (inactive) | 93.4 | 94.7 | -7.12% (inactive) | 0.73% (inactive)
4 | CC(CCc1ccccc1)NCC(O)c1ccc(O)c(C(N)=O)c1 (configuration not stated) | 94% (inactive) | 104% (inactive) | 93.8% (inactive) | 1.8% (inactive) | 92 | 93.8 | 1.17% (inactive) | -3.17% (inactive)
5 | Cc1cc(C)n(C(=O)C23CC4CC(CC(C4)C2)C3)n1 | 106% (inactive) | 85.9% (inactive) | 99.3% (inactive) | 3.23% (inactive) | 96.1 | 99.3 | -8.36% (inactive) | -5.32% (inactive)
6 | Cc1c2cnn(CC(=O)N3CCN(c4ncccn4)CC3)c(=O)c2c(C)n1Cc1ccc(F)cc1 | 99% (inactive) | 106% (inactive) | 99.5% (inactive) | 2.37% (inactive) | 97.2 | 99.5 | 5.14% (inactive) | -4.73% (inactive)
7 | O=C(O)CCCc1ccccc1 | 97% (inactive) | 91.8% (inactive) | 98% (inactive) | 1.58% (inactive) | 96.4 | 98 | -0.91% (inactive) | 8% (inactive)
8 | Cc1ccc(CN2CCN(C(=O)C3CCC3)CC2)cc1 | 88% (inactive) | 102% (inactive) | 97% (inactive) | 4.13% (inactive) | 92.9 | 97 | -8.49% (inactive) | 2.36% (inactive)
9 | Cc1cc(C(=O)N2CCCc3ccccc32)no1 | 98% (inactive) | 102% (inactive) | 105% (inactive) | 14.4% (inactive) | 90.3 | 105 | -2.27% (inactive) | 1.27% (inactive)
10 | Cc1cccc(N2C(=O)CC(N(C(=O)c3ccco3)c3cccc(C)c3)C2=O)c1 (configuration not stated) | 104% (inactive) | 98.8% (inactive) | 98.5% (inactive) | -3.33% (inactive) | 102 | 98.5 | 0% (inactive) | 6.13% (inactive)
11 | CC(=O)c1ccc(NC(=O)CCc2c(C)nc3ncnn3c2C)cc1 | 100% (inactive) | 87.5% (inactive) | 93.1% (inactive) | 6.04% (inactive) | 87.1 | 93.1 | -1.3% (inactive) | -5.08% (inactive)
12 | Cc1cnc(C(=O)Nc2ccccc2-n2cccc2)cn1 | 94% (inactive) | 105% (inactive) | 92.4% (inactive) | 3.75% (inactive) | 88.6 | 92.4 | -7.6% (inactive) | -2.73% (inactive)
13 | Clc1ccc2c(c1)C(N1CCNCC1)=Nc1ccccc1O2 | 73% (inactive) | 46% (inactive) | 84.4% (inactive) | 11.4% (inactive) | 73 | 84.4 | -1.3% (inactive) | -3.83% (inactive)
14 | O=C(NCCCN1CCN(Cc2ccccc2)CC1)C1CCN(c2nnc(-n3cccc3)s2)CC1 | 118% (inactive) | 97.1% (inactive) | 88.7% (inactive) | 4.26% (inactive) | 84.4 | 88.7 | -4.93% (inactive) | -1.82% (inactive)
15 | COc1cccc(NC(=O)C2CCCN2C(=O)Nc2cccc(F)c2)c1 (configuration not stated) | 96% (inactive) | 103% (inactive) | 103% (inactive) | 8.87% (inactive) | 94 | 103 | -3.7% (inactive) | -3.06% (inactive)
16 | COCCn1c(-c2ccco2)nc2nc3ccccc3nc21 | 99.5% (inactive) | 99.1% (inactive) | 77.3% (inactive) | -2.21% (inactive) | 79.6 | 77.3 | -8.27% (inactive) | 3.28% (inactive)
17 | CN(C(=O)C1CCCO1)c1nnc(-c2ccncc2)s1 (configuration not stated) | 81% (inactive) | 111% (inactive) | 100% (inactive) | 7.37% (inactive) | 92.7 | 100 | -3.24% (inactive) | -1.82% (inactive)
18 | CCOC(=O)c1c(NC(=O)Cn2c(=O)oc3ccccc32)oc(C)c1C(C)=O | 81% (inactive) | 99.3% (inactive) | 101% (inactive) | 5.86% (inactive) | 95.1 | 101 | -1.23% (inactive) | -4.52% (inactive)
19 | Cc1ccc2[nH]c3c(=O)n(CCCN4CCN(C)CC4)cnc3c2c1 | 115% (inactive) | 99.9% (inactive) | 95.5% (inactive) | 2.28% (inactive) | 93.2 | 95.5 | -4.67% (inactive) | 0% (inactive)
